Source: PubChem BioAssay
APP 5'UTR act: APP 5'UTR luciferase reporter activation | AID 1276 | 190,000 tested, 1% active | activation, % at 2 µM | SH-SY5Y APP 5'UTR luciferase reporter, luminescence; zero percent = DMSO vehicle wells;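 active = activation above a set limit, based on mean plus 3 SD of controls, cut at about 140% in these data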
STAT1 activator: increases IFN-gamma driven STAT1 reporter signal; 200,000 tested, 2.6% active; NIH 3T3 STAT1-luciferase reporter, luminescence; 100% = IFN-gamma alone, no compound; activation (% of control), % at 5.5 µM;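 active = activation above the screen-wide mean activation plus 3 SD, cut at about 130% in these data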;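 also: raw ratio to IFN-gamma control signal so 100% means no change and 0% no light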
STAT1 inh: reduces IFN-gamma driven STAT1 reporter signal; NIH 3T3 STAT1-luciferase reporter, luminescence; 200,000 tested, 0.35% active; inhibition, % at 5.5 µM;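 active = inhibition above a set limit, the mean inhibition across all tested compounds plus 3 SD, cut at about 34% in these data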;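 also: 0% = IFN-gamma with DMSO and 100% = IFN-gamma with 300 µM nifuroxazide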
STAT3 blocker: STAT3 signaling inhibition. inhibition, % at 5.5 µM. 190,000 tested, 0.89% active. U3A cells, IL-6 STAT3-luciferase reporter, luminescence; host cell line lacks STAT1. AID 862;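 active = inhibition above the mean inhibition across all screened compounds plus 3 SD, cut at about 44% in these data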;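 also: 0% = DMSO only wells and 100% = 100 µM nifuroxazide control wells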
STAT3 act: STAT3 signaling activation. U3A cells, IL-6 STAT3-luciferase reporter, luminescence; 100% = signal with IL-6 EC80 alone. activation (% of control), % at 5.6 µM. 190,000 tested, 0.91% active;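 active = activation above the screen-wide mean of compound activation plus 3 SD, cut at about 130% in these data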;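 also: 0% = background luminescence of wells with medium and substrate only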
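Material: STAT3-luciferase reporter U3A cells. Controls: IL-6-treated wells, 100% activation. Read-out: % activation versus median of IL-6-stimulated wells. Probe or stimulus: IL-6 stimulus at 33 ng/mL final. Timing: compound 1 h, then IL-6 6 h at 37 °C. Signal: reporter luminescence signal.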
NF-kB expr up: raises NF-kB expression in human neuronal cells. 190,000 tested, 1.6% active. NF-kB reporter expression; stronger effect = higher value. AID 1239. fold change at 12.5 µM; in the data active = fold change above about 3.3
Active calls of the source: *; nt = no result given. Only some compounds are listed: those with a hit (about 4.9% of all), similar ones and a draw of the others.

SMILES | APP 5'UTR act | STAT1 activator | STAT1 inh | STAT3 blocker | STAT3 act | NF-kB expr up
C/C(=N/NC(=O)c1ccoc1C)c1ccc(NC(=O)c2ccncc2)cc1 | 125 | 143* | -46 | -10 | 107 | 2.1
Cc1occc1C(=O)NNC(=S)Nc1ccccc1C(F)(F)F | 108 | 133* | -36 | -4 | 102 | 0.95
Cc1cc(C(=O)COC(=O)c2cc(O)c3ccccc3c2O)c(C)n1CC1CCCO1 (configuration not stated) | -8 | 94 | 5 | -44 | 146* | 1
CCOC(=O)c1[nH]c2ccccc2c1NC(=O)c1ccco1 | 2 | 105 | -5 | 7 | 99 | 0.76
COC(=O)CCCc1nc2ccccc2s1 | -1 | 101 | -1 | 12 | 95 | 1.2
O=C(NCc1ccc(F)cc1)c1nc(-c2cccs2)no1 | -1 | 106 | -7 | 3 | 106 | 0.78
Cc1sc(NC(=O)c2ccc(Cl)s2)c(C(N)=O)c1C | 142* | 167* | -81 | -67 | 159* | 5.3*
O=C(N/N=C/c1ccc(OCc2ccccc2)cc1)c1cccs1 | 4 | 140* | -45 | -9 | 110 | 1.7
Cc1ccc2c(c1)c1ncnc(N3CCC4(CC3)OCCO4)c1n2C | 46 | 120 | -22 | -34 | 135* | 1.8
O=C(/C=C/c1ccco1)c1ccc(O)cc1 | 79 | 99 | 2 | 12 | 97 | 3.3*
COC(=O)c1ccc(COc2cc([N+](=O)[O-])cc3cccnc23)o1 | -3 | 95 | 4 | 3 | 100 | 1.3
CNc1ncc(C(=O)c2ccc(F)cc2)s1 | 39 | 128 | -29 | -10 | 107 | 2
CCOc1ccc(C(=O)CC(NCc2cccs2)C(=O)O)cc1 (configuration not stated) | 11 | 89 | 12 | 8 | 101 | 1.2
CC(C)OC(=O)c1ccc(NC(=O)C2C3CC4OC(=O)C2C4C3)cc1 (configuration not stated) | 47 | 133* | -36 | -12 | 113 | 1.2
Brc1ccc(-c2csc(/N=C/N3CCOCC3)n2)cc1 | 53 | 136* | -39 | 24 | 82 | 2
O=C(Nc1nsc(-c2ccccc2)n1)c1ccc(F)cc1 | 90 | 129* | -33 | 28 | 83 | 1.6
COC(=O)Cc1c(OC)ccn(CCc2c[nH]c3ccccc23)c1=O | 90 | 136* | -38 | -3 | 107 | 2.7
CN(C(=O)c1ccc(-c2nn(C)c(=O)c3ccccc23)cc1)c1ccccc1 | -7 | 94 | 10 | 11 | 91 | 0.4
c1ccc(CCSc2nccn2-c2ccccc2)cc1 | 126 | 142* | -47 | -5 | 109 | 4.6*
CCOC(=O)CSc1nc2sc3c(c2c(=O)n1C1CCCCC1)CCN(C)C3 | -4 | 92 | 7 | 10 | 93 | 0.85
CCN(CC)CCCNC(=O)c1cc(-c2ccc(Cl)c(Cl)c2)on1 | -9 | 99 | 1 | 15 | 95 | 0.57
C=CCn1c(N)c(C(=O)Nc2ccc(C)cc2)sc1=S | -8 | 131* | -34 | 14 | 89 | 1.8
O=C1[C@H]2[C@@H](C(=O)N1c1cccc3ccccc13)C1(C(=O)c3ccccc3C1=O)N1CCC[C@@H]21 | 1 | 104 | -4 | 9 | 95 | 3.4*
COC(=O)c1[nH]c2ccc(C)cc2c1NC(=O)Oc1ccccc1 | 35 | 110 | -11 | -5 | 112 | 1.9
CCCCc1ccc(NC(=O)C2CCCO2)cc1 (configuration not stated) | 89 | 130* | -33 | 11 | 94 | 2.6
SMILES | APP 5'UTR act | STAT1 activator | STAT1 inh | STAT3 blocker | STAT3 act | NF-kB expr up
O=C1CC2(CCCC2)CC(=O)N1c1ccccc1 | 21 | 102 | -3 | 4 | 99 | 1.2
Cc1ccc2nc(N/N=C/c3ccco3)cc(C)c2c1 | 101 | 138* | -44 | 0 | 103 | 3.2
COc1ccc2cc(C(=O)NCc3ccco3)c(=Nc3ccc(C(=O)O)cc3)oc2c1 | 38 | 91 | 11 | 26 | 82 | 1.6
Clc1ccc(CNc2nc(CN3CCOCC3)nc3scc(-c4ccccc4)c23)cc1 | 13 | 99 | 1 | -5 | 108 | 0.48
COc1ccc(-c2cc(C(=O)N3CCCCC3)no2)cc1OC | 46 | 132* | -35 | -10 | 112 | 1.9
CCOC(=O)CC(NC(=O)Cn1nnc(-c2ccccc2Cl)n1)c1ccc(OC)cc1 (configuration not stated) | -11 | 95 | 5 | 6 | 105 | 0.95
CCSc1ccccc1C(=O)Nc1ccc(S(=O)(=O)NC(C)=O)cc1 | -1 | 100 | -2 | 7 | 100 | 1.2
Cc1cc(C(=O)Nc2sc3c(c2C#N)CCCC3)no1 | 92 | 119 | -22 | 4 | 101 | 3.1
Cc1ccc(-c2nnc(N)s2)cc1 | 5 | 115 | -16 | 5 | 99 | 1.3
CCCC(C)NC(=O)Cc1ccccc1[N+](=O)[O-] (configuration not stated) | 11 | 96 | 4 | -30 | 126 | 1.1
CC1CCC/C(=N/Nc2nc3ccccc3s2)C1 (configuration not stated) | 140* | 138* | -43 | 6 | 100 | 1.3
Oc1ccc(Cl)cc1-c1cc(-c2ccccc2Cl)[nH]n1 | 11 | 99 | 1 | -27 | 126 | 1.1
COc1ccc(NC(=O)N2CCN(C(=O)C(Cc3ccc(F)cc3)NC(C)=O)CC2)cc1 (configuration not stated) | 2 | 108 | -10 | 5 | 100 | 1.3
CCOCCCn1c(SCc2nc3ccccc3s2)nc2ccccc2c1=O | 29 | 118 | -20 | -28 | 125 | 0.93
O=C1NC(=O)c2cc(NC(=O)C3COc4ccccc4O3)ccc21 (configuration not stated) | -7 | 97 | 3 | 35 | 75 | 1.1
Cc1ccc(C(=O)OCC(=O)Nc2cccc(S(=O)(=O)NC3=NCCCCC3)c2)c(C)c1 | 18 | 92 | 7 | 9 | 100 | 0.92
O=C(Nc1cccc(S(=O)(=O)N2CCCC2)c1)c1ccc2c(=O)n3c(nc2c1)CCCCC3 | 1 | 92 | 9 | 25 | 78 | 0.37
Clc1ccc(/C=N/NC(=Nc2ccccc2)c2ccccn2)c(Cl)c1 | 164* | 128 | -32 | 10 | 101 | 3.1
O=c1cc(CNc2cc(Cl)ccc2Cl)nc2sccn12 | 0 | 108 | -6 | -2 | 99 | 1.1
CC(=O)Nc1cccc(-c2nnc(-c3ccccc3)o2)c1 | 82 | 130* | -37 | -3 | 104 | 2.2
COc1ccc(C(=O)Nc2ccc(N3CCCC3)cc2)cc1 | 20 | 101 | -1 | 18 | 89 | 1.6
Cc1ccc(NNS(=O)(=O)c2ccc(C)cc2)cc1 | 17 | 98 | 3 | -36 | 135* | 1.1
Cc1ccc(-c2nc3ccccn3c2C=O)cc1 | 58 | 132* | -37 | 0 | 107 | 3.1
